For experiment [1], the system named is Caenorhabditis elegans. As to the kind of experiment: Antioxidant activity against parquat-induced oxidative stress in wild type Caenorhabditis elegans Bristol N2 assessed as increase in survival time at 500 nM to 1 uM. It counts as functional, organism-based. In outline:
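Age-synchronised 7-day-old adult N2 worms were placed overnight on agar plates with 40 μM FUDR and paraquat, with or without compound (50 nM, 500 nM, 1 μM), at 20 °C. Viability was scored over 20 h, with 30 worms per trial in three independent experiments. Survival was plotted as Kaplan–Meier curves.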

Experiment [2] deals with Caenorhabditis elegans. Kind of experiment: Antioxidant activity against parquat-induced oxidative stress in wild type Caenorhabditis elegans Bristol N2 assessed as increase in survival time at 500 nM (reference value: 17.64 +/- 0.19 days). It counts as functional.
The subject of experiment [3] is Caenorhabditis elegans. Kind of experiment: Antioxidant activity against parquat-induced oxidative stress in wild type Caenorhabditis elegans Bristol N2 assessed as increase in survival time at 1 uM (reference value: 17.64 +/- 0.19 days). It counts as functional.
Experiment [4] concerns Caenorhabditis elegans. As to the kind of experiment: Antioxidant activity against parquat-induced oxidative stress in wild type Caenorhabditis elegans Bristol N2 assessed as increase in survival time. It is filed as functional, organism-based. In outline:
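Seven-day-old synchronised N2 adults, 30 worms per trial at 20 °C. Worms were placed overnight on agar containing paraquat and 40 μM FUDR, with or without test compound. Viability was scored over a 20 h period. Three independent experiments.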

Experiment [5] has as its system Caenorhabditis elegans. Kind of experiment: Antioxidant activity against heat-induced oxidative stress in wild type Caenorhabditis elegans Bristol N2 assessed as increase in survival time measured for 16 hrs at 37 degC relative to control. It is filed as functional, organism-based.
For experiment [6], the system named is Caenorhabditis elegans. Kind of experiment: Antioxidant activity in wild type Caenorhabditis elegans Bristol N2 assessed as decrease in oxidative stress-induced carboxymethyllysine formation by ELISA. It counts as functional, organism-based. The method, boiled down:
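Protein extracts came from N2 worms treated for 7 days with or without compound, with 40 μM FUDR; protein was quantified. CML was measured by competitive ELISA on streptavidin-coated plates using biotinylated glucose-glycated BSA and an HRP-labelled mouse monoclonal anti-CML antibody.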
In general terms: In an ELISA, binding on a coated surface is turned into a signal by an enzyme label.

Experiment [7] relates to Caenorhabditis elegans. Kind of experiment: Antioxidant activity against lipid peroxidation in wild type Caenorhabditis elegans Bristol N2 assessed as decrease of malondialdehyde level. It is filed as functional, organism-based. In outline: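 N2 worms were kept 7 days on plates with 40 μM FUDR, with or without compound. They were washed by sucrose flotation, homogenised in Tris-HCl pH 7.9 buffer with protease inhibitors, and centrifuged. The lysate was treated with 8.1% SDS for 10 min at room temperature, then boiled 60 min with 20% acetic acid and 0.6% thiobarbituric acid, with 0.01% BHT present. A butanol:pyridine (15:1) extract was read at 532 nm against a tetramethoxypropane standard. MDA was expressed as nmol/g protein.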

Experiment [8] relates to Caenorhabditis elegans. As to the kind of experiment: Antioxidant activity against parquat-induced oxidative stress in wild type Caenorhabditis elegans Bristol N2 assessed as increase in survival time at 50 nM (reference value: 17.64 +/- 0.19 days). It counts as functional.
In experiment [9] the test system is Caenorhabditis elegans. As to the kind of experiment: Antioxidant activity against heat-induced oxidative stress in wild type Caenorhabditis elegans Bristol N2 assessed as increase in survival time at 50 nM […] relative to control. It counts as functional.
Experiment [10] has as its system Caenorhabditis elegans. Kind of experiment: Antioxidant activity against heat-induced oxidative stress in wild type Caenorhabditis elegans Bristol N2 assessed as increase in survival time at 500 nM […] relative to control. It counts as functional.
In experiment [11] the test system is Caenorhabditis elegans. As to the kind of experiment: Antioxidant activity against heat-induced oxidative stress in wild type Caenorhabditis elegans Bristol N2 assessed as increase in survival time at 1 uM […] relative to control. It is filed as functional.

Active and inactive are the calls of the source. The calls are words filed in the database; no cut-off is given here.

Turning to `CCSc1nn2c(=O)c(/C=N/O)c(NCC(C)C)c(C#N)c2n1-c1ccccc1`, the outcome in the experiment on Caenorhabditis elegans [1] and in the experiment with Caenorhabditis elegans [2] was inactive.
`CCOC(=O)c1cc2c(=O)n3nc(SCC)n(-c4ccccc4)c3c(C#N)c2[nH]1`: the result in the experiment on Caenorhabditis elegans [1] and in the experiment with Caenorhabditis elegans [2] was inactive.
As to `CCSc1nn2c(=O)c(/C=N/O)c(Cl)c(C#N)c2n1-c1ccccc1`, the outcome in the experiment with Caenorhabditis elegans [1] and in the experiment on Caenorhabditis elegans [2] was inactive.
For `CCSc1nn2c(=O)c(C#N)c(N)c(C#N)c2n1-c1ccccc1`, the Time in the experiment on Caenorhabditis elegans [3] was 21 days; in the experiment on Caenorhabditis elegans [2] it was 19.76 days; in the experiment with Caenorhabditis elegans [8], 18 days. Also, the Activity entry in the experiment with Caenorhabditis elegans [4], in the experiment on Caenorhabditis elegans [5], in the experiment on Caenorhabditis elegans [6] and with Caenorhabditis elegans [7] was “Dose-dependent effect” in each case. The “fold change (FC)” value was found to be 1.8 with Caenorhabditis elegans [9], 2 in the experiment with Caenorhabditis elegans [10] and 2.5 in the experiment with Caenorhabditis elegans [11].
